The molecules below were run on HEp-2 viability, luminescence (CellTiter-Glo) (assay: HEp-2 cell cytotoxicity, dose response, cytotoxicity control for RSV antiviral project, synthesized compounds, set 10 (AID 504825)).
Summary of the method: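 material = uninfected HEp-2 cells | quantity = 10,595 cells/well | read-out = % viability versus median cell-only wells, CC50 by 4-parameter fit fixed 0/100 | times = 6-day compound exposure at 37 °C, 5% CO2 | compound dosing = 8-point twofold dilution series, 0.5% DMSO final | replicates = triplicate wells per concentration | buffer or medium = DMEM/F12 | measured by = CellTiter-Glo luminescence for cell viability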

Compared with `COc1ccc(C)c(NC(=O)[C@@H]2CCCN2S(=O)(=O)c2cccc3cccnc23)c1`, `Cc1ccc(NC(=O)[C@@H]2CCCN2S(=O)(=O)c2cccc3cccnc23)c(C)c1` is 1.6-fold lower in CC50: 47.7 µM for the first, 29 µM for the second.

`Cc1cc(NC(=O)[C@@H]2CCCN2S(=O)(=O)c2cccc3cccnc23)n(C(C)(C)C)n1` gave a CC50 of 55.1 µM.
